Most compounds without a hit are left out; they make up all but 3.2% or so of the library.
SMARCA2 activ – SMARCA2 function activation, primary screen; MG213 cells, MMTV-luciferase reporter, dexamethasone, overnight; activation, % at 9.1 µM; 370,000 tested, 1% active; AID 652017; in the data active = activation above about 7.8%
DAX1 inh-1 – NR0B1 (DAX1) inhibition; P51843; HEK293 Gal4-DAX1 luciferase reporter, luminescence; inhibition, % at 6.75 µM; 340,000 tested, 0.99% active;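 active = inhibition above the mean over all tested compounds plus 3 SD, cut at about 4.2% in these data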;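 note: inhibition shows as a rise in luminescence from relieved DAX1 repression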
NR2E3 ag-1 – activates human NR2E3 receptor | Q9Y5X4 | CHO-S Gal4-NCOR/VP16-NR2E3 two-hybrid, luciferase | inhibition of corepressor binding, % at 3.98 µM | 360,000 tested, 0.35% active | AID 602229;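 active = inhibition above the mean of all tested compounds plus 3 SD, cut at about 70% in these data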;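 note: higher means lower luciferase signal from less NR2E3 corepressor binding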
Target sequence (Q9Y5X4 whole entry, looked up, the tested form may be a part): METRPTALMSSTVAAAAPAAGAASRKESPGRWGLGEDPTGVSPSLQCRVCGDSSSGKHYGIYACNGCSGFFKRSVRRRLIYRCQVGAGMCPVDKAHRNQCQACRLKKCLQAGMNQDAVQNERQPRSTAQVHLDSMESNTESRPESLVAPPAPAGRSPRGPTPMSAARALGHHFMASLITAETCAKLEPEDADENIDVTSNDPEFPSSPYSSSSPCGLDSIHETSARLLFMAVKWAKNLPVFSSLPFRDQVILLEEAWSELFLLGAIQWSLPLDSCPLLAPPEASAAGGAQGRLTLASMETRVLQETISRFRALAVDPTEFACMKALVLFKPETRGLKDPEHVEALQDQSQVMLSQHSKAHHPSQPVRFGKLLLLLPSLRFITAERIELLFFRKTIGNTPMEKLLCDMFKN
JMJD2C inh – blocks human GASC-1 demethylase activity | Q9H3R0 | AID 2099 | 330,000 tested, 0.069% active | GST-JMJD2C(1-420) H3K9me3 demethylation, DELFIA europium | inhibition, % at 2.35 µM;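 active = more than half of a compound's replicate wells show inhibition beyond 50%, single wells judged on their own value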;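 note: signal counts dimethyl H3K9 product captured on neutravidin plate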
DAX1 inh-2 – inhibitors of DAX1 repression of SF-1 activated StAR promoter. HEK293T StAR-luciferase reporter, SF-1/DAX-1 repression relief. inhibition, % at 6.8 µM. 370,000 tested, 1.1% active. AID 652010;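 active = inhibition above the mean over all tested compounds plus 3 SD, cut at about 3.6% in these data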;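 note: higher inhibition means more luminescence from relief of DAX-1 repression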
NR2E3 ag-2 – agonists of human nuclear receptor NR2E3 | AID 2300 | 320,000 tested, 0.12% active | inhibition of corepressor binding, % at 4.78 µM | GST-NR2E3/biotin-RetCOR TR-FRET, 1536-well | Q9Y5X4;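 active = percent inhibition above the cutoff of mean plus 3 SD of all tested compounds, set per screening campaign, cut at about 20% in these data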
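Test system: GST-NR2E3 and biotin-RetCOR proteins | Quantity: 1.35 nM GST-tagged NR2E3 final | Medium: Tris pH 7.5 | Also added: 7 nM biotin-RetCOR | Dosing: Compound at 4.8 µM, single dose | Timing: 5 h at 4 °C | Detection: Time-resolved FRET | Read-out basis: Percent inhibition | Benchmarks: Biotin wells as high control, 0.6% DMSO wells as low control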
DAX1 conf – NR0B1 (human) inhibition, confirmation; shares compounds with DAX1 inh-2; 2,400 tested, 87% active; HEK293T StAR-promoter luciferase reporter, SF-1/DAX-1 repression; inhibition, % at 6.8 µM;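 active = inhibition above the average of every tested compound plus 3 SD, cut at about 3.8% in these data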;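 note: active compounds raise luminescence by relieving repression of the StAR reporter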
SF1 AF2mut Luc – nonselective inhibitor or artifact in SF-1 mutant DAX1 counter-screen; shares compounds with DAX1 inh-2; HEK293 StAR-luciferase, SF-1 AF2 mutant, luminescence; inhibition, % at 6.8 µM; 2,400 tested, 78% active; AID 652136;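 active = inhibition above the mean of all tested compounds plus 3 SD, cut at about 3% in these data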
Numbers stand for hits.

Results for COC(=O)c1cccc(Cn2ccc3ccc(-c4ccc5ccn(C(=O)C6CCC6)c5c4)cc32)c1 ?
SMARCA2 activ: inactive; DAX1 inh-2: inactive

How did CCOc1ccc(C(=O)COC(=O)c2nc3nccc(C)n3n2)cc1 do in these assays?
SMARCA2 activ: inactive; DAX1 inh-1: inactive; NR2E3 ag-1: inactive; JMJD2C inh: inactive; DAX1 inh-2: 4.9; NR2E3 ag-2: inactive; DAX1 conf: inactive; SF1 AF2mut Luc: inactive

Results for CCOC(=O)c1cc(-c2ccc3c(c2)OCCO3)n[nH]1 ?
SMARCA2 activ: inactive; DAX1 inh-1: 5.8; NR2E3 ag-1: inactive; JMJD2C inh: inactive; DAX1 inh-2: 5.3; NR2E3 ag-2: inactive; DAX1 conf: 13; SF1 AF2mut Luc: 9.9

What do the screens show for `O=C(NCCc1ccccc1F)c1cc2ccccn2n1`?
SMARCA2 activ: inactive; DAX1 inh-2: 5.0; DAX1 conf: 16; SF1 AF2mut Luc: 5.2

What do the screens show for `CCCOC1CCCN(C(=O)c2cc(COc3c(F)cccc3F)on2)C1` (stereo not given)?
SMARCA2 activ: inactive; DAX1 inh-1: inactive; NR2E3 ag-1: inactive; JMJD2C inh: inactive; DAX1 inh-2: 4.5; NR2E3 ag-2: inactive; DAX1 conf: 4.4; SF1 AF2mut Luc: 5.5

What do the screens show for `CCN(CC)c1ccc(C(=O)NNC(=O)c2cccn2C)cc1`?
SMARCA2 activ: inactive; DAX1 inh-1: 4.7; NR2E3 ag-1: inactive; JMJD2C inh: inactive; DAX1 inh-2: 5.1; NR2E3 ag-2: inactive; DAX1 conf: 6.1; SF1 AF2mut Luc: 5.5

Results for COC(=O)[C@]12C[C@H](CC(=O)NCC34CC5CC(CC(C5)C3)C4)C(=O)N(CCC3=CCCCC3)C1=C[C@H](C(C)C)O[C@@H]2C1CC1 ?
SMARCA2 activ: inactive; DAX1 inh-2: inactive

What do the screens show for `CC(C)C[C@@H](CN1CCC[C@@H]1CN1C(=S)NC[C@@H]1Cc1ccc(O)cc1)N1C[C@H](Cc2ccc(O)cc2)N(CCc2ccccc2)C1=S`?
SMARCA2 activ: inactive; NR2E3 ag-1: inactive; DAX1 inh-2: 4.7; DAX1 conf: inactive; SF1 AF2mut Luc: inactive

How did O=S1(=O)c2ccc(Br)cc2OC[C@H](Cc2ccccc2)N1Cc1cn(Cc2ccc(F)cc2)nn1 do in these assays?
SMARCA2 activ: inactive; DAX1 inh-2: inactive

What do the screens show for `O=S(=O)(c1ccccc1)n1c(CN2CCOCC2)nc2ccccc21`?
SMARCA2 activ: inactive; DAX1 inh-2: inactive

How did Cc1cc2cc(OCC(=O)O)ccc2n1C do in these assays?
SMARCA2 activ: inactive; DAX1 inh-1: inactive; NR2E3 ag-1: inactive; JMJD2C inh: inactive; DAX1 inh-2: inactive; NR2E3 ag-2: inactive

Results for CCOC(=O)C(NC(=O)NCc1ccc(F)cc1)(OCC)C(F)(F)F (stereo not given) ?
SMARCA2 activ: inactive; DAX1 inh-1: inactive; NR2E3 ag-1: inactive; JMJD2C inh: inactive; DAX1 inh-2: inactive; NR2E3 ag-2: inactive

What do the screens show for `CC(C)c1ccc(NC(=O)c2cccc(Br)c2)cc1`?
SMARCA2 activ: inactive; DAX1 inh-1: inactive; NR2E3 ag-1: inactive; JMJD2C inh: inactive; DAX1 inh-2: 5.7; NR2E3 ag-2: inactive; DAX1 conf: 10.8; SF1 AF2mut Luc: 6.6

How did O=C(COc1ccccc1)Nc1cccc(-c2ccc(N3CCOCC3)nn2)c1 do in these assays?
SMARCA2 activ: inactive; DAX1 inh-1: inactive; NR2E3 ag-1: inactive; JMJD2C inh: inactive; DAX1 inh-2: 7.9; NR2E3 ag-2: inactive; DAX1 conf: 5.3; SF1 AF2mut Luc: inactive

Results for COc1ccc(Cn2cc(CN3[C@@H](C)COc4cc(Br)ccc4S3(=O)=O)nn2)cc1 ?
SMARCA2 activ: inactive; DAX1 inh-2: inactive
